Source: publication PMC6369589 (Cell, 2019)
pIC50: −log10 of the molar value.

Assays:
Ae. aegypti NPYLR7 = Ae. aegypti NPYLR7 (Aedes aegypti, UniProt U5N1H5); assay: GCaMP6s calcium cell-based assay, HEK293T cells expressing NPYLR7 and Gqα15
Summary of the method: (§1)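 HEK293T cells transiently co-transfected (Lipofectamine 2000) with 1 μg each of GCaMP6s, mouse Gqα15 and receptor plasmids. Cells were plated overnight in DMEM/FBS at 37°C, 5% CO2, then imaged in HBSS + 20 mM HEPES. Test agonist plus inhibitor added after 30 s baseline; GFP fluorescence read every 1 s for 5 min, normalized to baseline. Log(inhibitor)-response nonlinear fit; mean ± SD, 3 trials × 4 replicates.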

[1] = system: Ae. aegypti female mosquitoes; assay: Miniport olfactometer host-seeking after Glytube drug-feeding; assay type: in vivo, Aedes aegypti; conditions: fed in protein-rich artificial blood-meal, assayed 2 days after feeding
Ae. aegypti NPYLR5 = assay: GCaMP6s calcium cell-based assay, HEK293T cells expressing NPYLR5 and Gqα15; set-up: species or system Aedes aegypti; conditions: dose-inhibition of TM30335 activation
Summary of the method: as §1

**Q.** What does the source list for `N=C(N)NCCC[C@H](NC(=O)CC1(CC(=O)N2CCN(C3c4ccccc4NC(=O)c4ccccc43)CC2)CCCC1)C(=O)NCCn1c(=O)n(-c2ccccc2)n(-c2ccccc2)c1=O` (stereo partly drawn) [BIIE0246]?
**A.** pIC50 (Ae. aegypti NPYLR7): 5.29; release from host-seeking suppression in miniport olfactometer [1]: dose-dependent release from suppression; effect on NPYLR5 responses to TM30335 (Ae. aegypti NPYLR5): no effect
